{"source": "ChEMBL document CHEMBL1125244", "about": "“4',5'-unsaturated 5'-halogenated nucleosides. Mechanism-based and competitive inhibitors of S-adenosyl-L-homocysteine hydrolase” (J Med Chem, 1991)", "key": {"[1]": {"biological_target": "T1, Adenosylhomocysteinase (Rattus norvegicus, UniProt P10760)", "T1 sequence (P10760 whole entry)": "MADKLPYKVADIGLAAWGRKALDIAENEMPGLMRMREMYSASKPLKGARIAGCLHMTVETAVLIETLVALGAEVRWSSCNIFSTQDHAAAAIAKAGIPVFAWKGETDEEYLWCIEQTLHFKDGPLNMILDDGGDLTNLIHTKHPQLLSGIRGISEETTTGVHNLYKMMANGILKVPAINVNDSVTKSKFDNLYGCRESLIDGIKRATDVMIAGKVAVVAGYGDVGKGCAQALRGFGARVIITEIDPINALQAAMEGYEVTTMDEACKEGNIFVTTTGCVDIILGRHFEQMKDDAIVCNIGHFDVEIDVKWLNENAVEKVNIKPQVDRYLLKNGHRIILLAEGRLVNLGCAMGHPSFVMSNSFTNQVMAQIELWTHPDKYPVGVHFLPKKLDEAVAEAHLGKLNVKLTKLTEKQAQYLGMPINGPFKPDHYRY", "assay": "(§1) Activity determined in rat liver S-adenosyl-L-homocysteine hydrolase and expressed as KI values.; call rule not given here"}, "[2]": {"biological_target": "T1, Adenosylhomocysteinase", "assay": "Activity determined in rat liver S-adenosyl-L-homocysteine hydrolase and expressed as Kinactivator values."}, "[3]": {"biological_target": "T2, Adenosylhomocysteinase (Mus musculus, UniProt P50247)", "T2 sequence (P50247 whole entry)": "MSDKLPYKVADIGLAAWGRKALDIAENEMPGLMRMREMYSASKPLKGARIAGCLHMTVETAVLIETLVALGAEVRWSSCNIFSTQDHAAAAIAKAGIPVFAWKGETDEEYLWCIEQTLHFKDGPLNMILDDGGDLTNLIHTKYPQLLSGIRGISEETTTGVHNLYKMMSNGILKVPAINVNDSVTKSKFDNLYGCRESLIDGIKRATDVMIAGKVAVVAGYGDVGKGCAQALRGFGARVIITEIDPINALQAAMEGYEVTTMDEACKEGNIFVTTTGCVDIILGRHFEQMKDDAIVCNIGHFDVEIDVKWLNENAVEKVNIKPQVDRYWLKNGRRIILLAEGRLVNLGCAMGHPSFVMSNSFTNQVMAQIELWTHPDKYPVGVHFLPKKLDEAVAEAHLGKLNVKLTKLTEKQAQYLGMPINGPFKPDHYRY", "assay": "Activity determined in mouse liver S-adenosyl-L-homocysteine hydrolase and expressed as KI values."}, "[4]": {"biological_target": "T3, Adenosylhomocysteinase (Rattus norvegicus) (UniProt P10760)", "T3 sequence (whole entry)": "T1 sequence (P10760 whole entry)"}, "[5]": {"biological_target": "Adenosylhomocysteinase (Mus musculus) (UniProt P50247)", "sequence (P50247 2-432 limits assumed)": "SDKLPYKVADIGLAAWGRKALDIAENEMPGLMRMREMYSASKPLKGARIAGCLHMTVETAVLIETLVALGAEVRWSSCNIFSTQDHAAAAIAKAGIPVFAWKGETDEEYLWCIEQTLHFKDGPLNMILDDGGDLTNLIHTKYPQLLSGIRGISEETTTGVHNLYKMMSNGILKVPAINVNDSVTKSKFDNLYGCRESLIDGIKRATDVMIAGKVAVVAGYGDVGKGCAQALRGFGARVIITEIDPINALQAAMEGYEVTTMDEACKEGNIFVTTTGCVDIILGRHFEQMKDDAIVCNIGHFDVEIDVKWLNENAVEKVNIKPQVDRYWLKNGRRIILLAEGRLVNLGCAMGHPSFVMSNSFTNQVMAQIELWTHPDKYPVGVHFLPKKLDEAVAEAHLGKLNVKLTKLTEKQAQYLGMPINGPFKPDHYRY"}, "[6]": {"system": "Moloney murine leukemia virus", "assay": "Antiretroviral activity in the XC-plaque assay using Moloney leukemia virus (MoLV) as a model for human immunodeficiency virus (HIV).", "format": "functional, organism-based"}, "[7]": {"biological_target": "T1, Adenosylhomocysteinase", "assay": "Activity determined in rat liver S-Adenosyl-homocysteine hydrolase and expressed as KI values; NA= not applicable"}, "[8]": {"biological_target": "T1, Adenosylhomocysteinase", "assay": "Competitive inhibitory activity against rat liver S-Adenosyl-homocysteine hydrolase"}, "[9]": {"biological_target": "T2, Adenosylhomocysteinase", "assay": "Activity determined in mouse liver S-Adenosyl-homocysteine hydrolase and expressed as KI values; NA= not applicable"}, "[10]": {"biological_target": "T1, Adenosylhomocysteinase", "assay": "Activity determined in rat liver S-Adenosyl-L-homocysteine (SAH) Hydrolase and expressed as KI values; NA= not applicable"}, "[11]": {"biological_target": "T2, Adenosylhomocysteinase", "assay": "Activity determined in mouse liver S-Adenosyl-L-homocysteine (SAH) Hydrolase and expressed as KI values; NA= not applicable", "method_in_brief": "(§2)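 Partially purified mouse liver enzyme (38–55% ammonium sulfate fraction, stored at –70 °C), assayed in the synthetic direction. The mix held […] potassium phosphate, 2 mM 2-mercaptoethanol, 0.1 mM adenosine plus [³H]adenosine, 10 mM DL-homocysteine and 1.0 μM 2-deoxycoformycin, run 10–20 min at 37 °C. [³H]SAH was separated on Cellex-P and counted. Time-dependent inactivation constants came from the Kitz–Wilson method.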"}, "[12]": {"biological_target": "T1, Adenosylhomocysteinase", "assay": "Time-dependent inhibitory activity against rat liver S-adenosyl-L-homocysteine hydrolase"}, "[13]": {"biological_target": "T3, Adenosylhomocysteinase (Rattus norvegicus)", "assay": "as §1"}, "[14]": {"biological_target": "T2, Adenosylhomocysteinase", "assay": "Activity determined in mouse liver S-adenosyl-L-homocysteine hydrolase and expressed as KI values; NA= not applicable", "method_in_brief": "as §2"}, "[15]": {"biological_target": "T1, Adenosylhomocysteinase", "assay": "Activity determined in rat liver S-adenosyl-L-homocysteine hydrolase and expressed as KI values; NA= not applicable"}, "[16]": {"biological_target": "T1, Adenosylhomocysteinase", "assay": "Activity determined in rat liver S-adenosyl-L-homocysteine hydrolase and expressed as Kinactivator values; NA= not applicable"}}}
{"smiles": "Nc1ncnc2c1ncn2[C@@H]1O/C(=C\\F)[C@@H](O)[C@H]1O", "values": [{"measurement": "Ki", "setting": "[1]", "result": 6.5, "unit": "µM"}, {"measurement": "Ki", "setting": "[2]", "result": "Not Active"}, {"measurement": "Ki", "setting": "[3]", "result": 0.55, "unit": "µM"}, {"measurement": "K inact", "setting": "[4]", "result": 0.8, "unit": "min⁻¹"}, {"measurement": "K inact", "setting": "[5]", "result": 0.28, "unit": "min⁻¹"}, {"measurement": "IC50", "setting": "[6]", "result": 0.05, "unit": "µg/mL"}]}
{"smiles": "Nc1ncnc2c1ncn2[C@@H]1O/C(=C(/F)Cl)[C@@H](O)[C@H]1O", "values": [{"measurement": "Ki", "setting": "[7]", "result": "Not Active"}, {"measurement": "Ki", "setting": "[8]", "result": 1.5, "unit": "µM"}, {"measurement": "IC50", "setting": "[6]", "result": 0.1, "unit": "µg/mL"}, {"measurement": "Ki", "setting": "[9]", "result": "Not Active"}]}
{"smiles": "Nc1ncnc2c1ncn2[C@H]1C[C@H](O)/C(=C\\F)O1", "values": [{"measurement": "Ki", "setting": "[10]", "result": "Not Active"}, {"measurement": "Ki", "setting": "[11]", "result": "Not Active"}]}
{"smiles": "Nc1ncnc2c1ncn2C1O[C@H](C(F)F)[C@@H](O)[C@H]1O", "note": "(stereo partly specified)", "values": [{"measurement": "Ki", "setting": "[2]; read-out: Ki", "result": 9.7, "unit": "µM"}, {"measurement": "Ki", "setting": "[12]", "result": 9.7, "unit": "µM"}, {"measurement": "K inact", "setting": "[13]", "result": 0.04, "unit": "min⁻¹"}, {"measurement": "Ki", "setting": "[3]", "result": 10, "unit": "µM"}, {"measurement": "K inact", "setting": "[5]", "result": 0.6, "unit": "min⁻¹"}, {"measurement": "IC50", "setting": "[6]", "result": 0.8, "unit": "µg/mL"}]}
{"smiles": "Nc1ncnc2c1ncn2[C@@H]1O/C(=C\\Cl)[C@@H](O)[C@H]1O", "values": [{"measurement": "Ki", "setting": "[14]", "result": "Not Active"}, {"measurement": "Ki", "setting": "[15]", "result": "Not Active"}, {"measurement": "IC50", "setting": "[6]", "result": 3.3, "unit": "µg/mL"}, {"measurement": "Ki", "setting": "[16]", "result": 1.6, "unit": "µM"}]}
{"smiles": "Nc1ncnc2c1ncn2[C@@H]1O/C(=C(\\F)Cl)[C@@H](O)[C@H]1O", "values": [{"measurement": "Ki", "setting": "[14]", "result": "Not Active"}, {"measurement": "Ki", "setting": "[15]", "result": "Not Active"}, {"measurement": "IC50", "setting": "[6]", "result": 1.3, "unit": "µg/mL"}, {"measurement": "Ki", "setting": "[16]", "result": 3, "unit": "µM"}]}
{"smiles": "Nc1ncnc2c1ncn2[C@@H]1O/C(=C/F)[C@@H](O)[C@H]1O", "values": [{"measurement": "Ki", "setting": "[1]", "result": 2.4, "unit": "µM"}, {"measurement": "Ki", "setting": "[2]", "result": "Not Active"}, {"measurement": "Ki", "setting": "[3]", "result": 1.04, "unit": "µM"}, {"measurement": "K inact", "setting": "[4]", "result": 0.14, "unit": "min⁻¹"}, {"measurement": "K inact", "setting": "[5]", "result": 0.23, "unit": "min⁻¹"}, {"measurement": "IC50", "setting": "[6]", "result": 0.25, "unit": "µg/mL"}]}
{"smiles": "Nc1ncnc2c1ncn2[C@@H]1O/C(=C\\F)[C@@H](O)[C@@H]1O", "values": [{"measurement": "Ki", "setting": "[7]", "result": "Not Active"}, {"measurement": "Ki", "setting": "[8]", "result": 11, "unit": "µM"}, {"measurement": "IC50", "setting": "[6]", "result": 1.2, "unit": "µg/mL"}, {"measurement": "Ki", "setting": "[9]", "result": "Not Active"}]}
{"smiles": "Nc1ncnc2c1ncn2[C@@H]1O[C@H](CO)[C@@H](O)[C@@H]1O", "note": "[VIDARABINE]", "values": [{"measurement": "Ki", "setting": "[3]", "result": 30, "unit": "µM"}, {"measurement": "IC50", "setting": "[6]", "result": 1, "unit": "µg/mL"}]}
{"smiles": "Nc1ncnc2c1ncn2[C@@H]1O/C(=C/F)[C@@H](O)[C@@H]1O", "values": [{"measurement": "Ki", "setting": "[7]", "result": "Not Active"}, {"measurement": "Ki", "setting": "[8]", "result": 3.2, "unit": "µM"}, {"measurement": "IC50", "setting": "[6]", "result": 4.4, "unit": "µg/mL"}, {"measurement": "Ki", "setting": "[9]", "result": "Not Active"}]}
{"smiles": "Nc1ncnc2c1ncn2[C@H]1C[C@H](O)/C(=C/F)O1", "values": [{"measurement": "Ki", "setting": "[14]", "result": "Not Active"}, {"measurement": "Ki", "setting": "[15]", "result": "Not Active"}, {"measurement": "IC50", "setting": "[6]", "result": 10, "unit": "µg/mL"}, {"measurement": "Ki", "setting": "[16]", "result": 150, "unit": "µM"}]}
